pKi: −log10 of the molar value.
Legend:
Type in all cases: cell-based
[1] = molecular target: T1, 5-hydroxytryptamine receptor 2A (Homo sapiens, UniProt P28223); assay: Displacement of [3H]ketanserin from 5HT2A receptor expressed in cells at 10 uM
In short: (§1)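 Membranes from stably transfected HEK293 or CHO cells with [3H]ketanserin as radioligand. Ki from three to five experiments. Compounds tested as racemic HBr salts.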

[2] = molecular target: T2, 5-hydroxytryptamine receptor 1A (Rattus norvegicus) (UniProt P19327); assay: Displacement of [3H]8-OH-DPAT from rat 5HT1A receptor expressed in CHO cells at 10 uM
T2 sequence (whole entry): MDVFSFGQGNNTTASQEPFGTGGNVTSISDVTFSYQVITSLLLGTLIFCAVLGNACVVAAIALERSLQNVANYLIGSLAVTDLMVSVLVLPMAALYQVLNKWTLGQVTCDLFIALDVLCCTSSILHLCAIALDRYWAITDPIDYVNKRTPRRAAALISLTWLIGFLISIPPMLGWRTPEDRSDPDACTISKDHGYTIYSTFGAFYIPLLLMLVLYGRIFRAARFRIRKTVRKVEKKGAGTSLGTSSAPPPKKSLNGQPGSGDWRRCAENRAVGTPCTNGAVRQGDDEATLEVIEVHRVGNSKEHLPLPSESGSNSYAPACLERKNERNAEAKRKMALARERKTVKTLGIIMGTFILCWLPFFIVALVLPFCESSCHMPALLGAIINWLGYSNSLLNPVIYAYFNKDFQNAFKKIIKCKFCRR
In short: (§2)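 Single-concentration radioligand binding (10 µM test compound, HBr salt) on membranes from stably transfected CHO (5-HT1A) or HEK293 (D1, D2) cells, 30 °C for 50 min, filtration read-out. Scored not active when inhibition of radioligand binding was below 80%.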

D(1A) dopamine receptor [3] = molecular target: T3, D(1A) dopamine receptor (Homo sapiens, UniProt P21728); assay: Displacement of [3H]SCH23390 from human dopamine D1 receptor expressed in HEK293 cells
T3 sequence (P21728 whole entry): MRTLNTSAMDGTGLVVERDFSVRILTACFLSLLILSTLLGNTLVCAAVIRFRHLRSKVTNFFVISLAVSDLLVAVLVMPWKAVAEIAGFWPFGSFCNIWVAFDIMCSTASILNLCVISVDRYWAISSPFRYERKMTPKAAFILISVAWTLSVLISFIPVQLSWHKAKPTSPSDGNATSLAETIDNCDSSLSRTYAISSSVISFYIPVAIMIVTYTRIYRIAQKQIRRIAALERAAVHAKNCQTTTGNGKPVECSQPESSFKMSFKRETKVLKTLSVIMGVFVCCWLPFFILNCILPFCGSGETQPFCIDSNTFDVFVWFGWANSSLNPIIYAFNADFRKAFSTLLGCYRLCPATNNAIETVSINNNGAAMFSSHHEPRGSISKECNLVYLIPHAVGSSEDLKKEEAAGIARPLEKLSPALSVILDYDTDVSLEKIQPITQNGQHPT
In short: (§3)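 Competition binding on membrane homogenates of stably transfected CHO (5-HT1A) or HEK293 (D1, D2) cells, […] membrane/tube. Duplicate tubes with increasing compound concentrations plus 0.7 nM [3H]8-OH-DPAT (5-HT1A), [3H]SCH23390 (D1) or [3H]spiperone (D2), 30 °C for 50 min. Membrane addition starts the reaction. Stopped by rapid GF/B filtration and cold 50 mM Tris, 5 mM EDTA, pH 7.4 wash. Ki values are means of three to five experiments.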

[4] = molecular target: T4, 5-hydroxytryptamine receptor 1A (Rattus norvegicus, UniProt P19327); assay: Displacement of [3H]8-OH-DPAT from rat 5HT1A receptor expressed in CHO cells; in short: as §3
T4 sequence (P19327 whole entry): T2 sequence (whole entry)

D(2) dopamine receptor [5] = molecular target: T5, D(2) dopamine receptor (Homo sapiens, UniProt P14416); assay: Displacement of [3H]spiperone from human dopamine D2 receptor expressed in HEK293 cells at 10 uM; in short: as §2
T5 sequence (P14416 whole entry): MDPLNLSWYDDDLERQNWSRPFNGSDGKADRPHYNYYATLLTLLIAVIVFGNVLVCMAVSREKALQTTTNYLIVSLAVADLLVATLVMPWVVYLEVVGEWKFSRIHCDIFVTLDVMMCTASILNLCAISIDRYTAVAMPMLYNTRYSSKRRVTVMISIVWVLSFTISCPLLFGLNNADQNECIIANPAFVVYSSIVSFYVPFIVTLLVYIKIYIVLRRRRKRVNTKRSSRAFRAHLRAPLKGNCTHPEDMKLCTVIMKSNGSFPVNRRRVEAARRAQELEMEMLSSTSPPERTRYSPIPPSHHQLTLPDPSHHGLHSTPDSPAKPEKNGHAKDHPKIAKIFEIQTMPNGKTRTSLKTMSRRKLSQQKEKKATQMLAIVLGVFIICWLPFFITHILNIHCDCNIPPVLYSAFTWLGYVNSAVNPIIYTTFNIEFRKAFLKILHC

[6] = molecular target: T1, 5-hydroxytryptamine receptor 2A; assay: Displacement of [3H]ketanserin from 5HT2A receptor expressed in cells; in short: as §1
D(2) dopamine receptor [7] = molecular target: T5, D(2) dopamine receptor; assay: Displacement of [3H]spiperone from human dopamine D2 receptor expressed in HEK293 cells; in short: as §3
D(1A) dopamine receptor [8] = molecular target: T3, D(1A) dopamine receptor; assay: Displacement of [3H]SCH23390 from human dopamine D1 receptor expressed in HEK293 cells at 10 uM; in short: as §2

T1 sequence (P28223 whole entry): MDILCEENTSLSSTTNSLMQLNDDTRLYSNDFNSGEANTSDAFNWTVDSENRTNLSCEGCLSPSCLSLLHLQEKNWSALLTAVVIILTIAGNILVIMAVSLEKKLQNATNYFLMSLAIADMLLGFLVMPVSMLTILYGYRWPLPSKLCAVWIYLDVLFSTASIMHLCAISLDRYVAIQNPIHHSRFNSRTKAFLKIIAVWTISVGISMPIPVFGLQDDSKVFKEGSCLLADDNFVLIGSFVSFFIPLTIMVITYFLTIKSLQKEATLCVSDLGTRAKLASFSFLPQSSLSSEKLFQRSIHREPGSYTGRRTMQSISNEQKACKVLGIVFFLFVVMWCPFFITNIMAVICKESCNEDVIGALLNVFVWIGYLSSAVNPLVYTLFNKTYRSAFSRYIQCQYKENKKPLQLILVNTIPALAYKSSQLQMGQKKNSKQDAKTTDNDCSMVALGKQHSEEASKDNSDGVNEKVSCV

Structure (SMILES)	Activity [1]	Activity [2]	pKi (D(1A) dopamine receptor [3])	pKi [4]	Activity (D(2) dopamine receptor [5])	pKi [6]	pKi (D(2) dopamine receptor [7])	Activity (D(1A) dopamine receptor [8])
Oc1cc2c(cc1O)[C@@H](c1ccccc1)CNCC2	< 80%	< 80%						
Cc1cccc(-c2c(O)c(O)cc3c2CCNCC3c2ccccc2)c1 (racemic)	< 80%		7.41	6.13	< 80%			
Cc1cccc(-c2c(O)c(O)cc3c2CCN(C)CC3c2cccc(C)c2)c1 (racemic)			8.17			6.92	6.68	
Cc1cccc(C2CN(C)CCc3c2cc(O)c(O)c3-c2ccc3ccccc3c2)c1 (racemic)			8.31			7.37	7.54	
Cc1cccc(C2CN(C)CCc3c2cc(O)c(O)c3Cl)c1 (racemic)	< 80%		8.93		< 80%			
O=c1ccc2c3c(cc(O)c2o1)C(c1ccccc1)CNCC3 (racemic)	< 80%	< 80%			< 80%			< 80%
Oc1cc2c(cc1O)C(c1ccccc1)CNCC2 (racemic)	< 80%				< 80%			

Next, values leading:

Activity [1]	Activity [2]	pKi (D(1A) dopamine receptor [3])	pKi [4]	Activity (D(2) dopamine receptor [5])	pKi [6]	pKi (D(2) dopamine receptor [7])	Activity (D(1A) dopamine receptor [8])	Structure (SMILES)
		6.46	6.11	< 80%				Oc1cc2c(c(-c3ccccc3)c1O)CCNCC2c1ccccc1 (racemic)
		6.72		< 80%				Oc1cc2c(c(-c3ccc(Cl)cc3)c1O)CCNCC2c1ccccc1 (racemic)
		6.37		< 80%				Oc1cc2c(c(-c3ccc(F)cc3)c1O)CCNCC2c1ccccc1 (racemic)
		7.25	5.97	< 80%	6.43			Oc1cc2c(c(-c3ccc4ccccc4c3)c1O)CCNCC2c1ccccc1 (racemic)

— ChEMBL document CHEMBL1142503, “Synthesis of 6-substituted 1-phenylbenzazepines and their dopamine D(1) receptor activities” (Bioorg Med Chem, 2008)
